Results taken from ChEMBL document CHEMBL2346560, “Structure and function of a potent lipopolysaccharide-binding antimicrobial and anti-inflammatory peptide” (J Med Chem, 2013).
In brackets after ≈: the same amount, converted by molar mass. Activity calls are given as the source filed them. No cut-off for these calls is given here. Bridge positions count the residues as written; N and C are the ends. Peptide text beside a SMILES is read from it.

Assays:
Staphylococcus aureus [1] = assay: Antibacterial activity against Staphylococcus aureus ATCC 2592 after 16 hrs by broth dilution method; format: functional; conditions: ATCC 2592, 16 h
Procedure, shortened: (§1)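 MIC read-out, reported in µg/mL with µM equivalents. Each value is the mean of three independent experiments, each run in duplicate.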

Staphylococcus aureus [2] = assay: Antibacterial activity against Staphylococcus aureus ATCC 2592 treated with water after 16 hrs by broth dilution method; format: functional; conditions: ATCC 2592, 16 h
Procedure, shortened: (§2)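 Salt sensitivity of the MIC. Peptide was tested in water, NaCl, CaCl2, MgCl2 or PBS (Na2HPO4-NaH2PO4, pH 7.4), with every salt at 150 mM. Values are means of three independent experiments, each run in duplicate.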

Candida albicans [3] = assay: Antifungal activity against Candida albicans ATCC 2002 treated with PBS after 16 hrs by broth dilution method; format: functional; conditions: ATCC 2002, 16 h; procedure, shortened: as §2
Staphylococcus aureus [4] = assay: Antibacterial activity against ampicillin, benzylpencillin-resistant Staphylococcus aureus 08A875 after 16 hrs by broth dilution method; format: functional; conditions: 08A875, 16 h; procedure, shortened: as §1
RAW264.7 [5] = assay: Antiinflammatory activity in mouse RAW264.7 cells assessed as inhibition of LPS-induced TLR4 expression preincubated for 1 hr prior to LPS-challenge measured after 3 hrs by Western blotting analysis; format: functional, cell-based
Procedure, shortened: (§3)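 RAW 264.7 cells (1 × 10^6/well) were serum-starved in RPMI-1640 for 16 h. They were pretreated with peptide (0, 5, 10, 20 µg/mL) for 1 h, then given LPS (E. coli 055:B5, 0 or 100 ng/mL) for 3 h. Cells were washed in ice-cold PBS, and cytoplasmic or nuclear fractions were blotted for TLR4, JNK, NF-κB p65 and β-actin. Control was LPS alone.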

RAW264.7 [6] = assay: Antiinflammatory activity in mouse RAW264.7 cells assessed as inhibition of LPS-induced IL6 production after 24 hrs by ELISA; format: functional, cell-based
Procedure, shortened: (§4)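 RAW 264.7 cells (2 × 10^5) were plated and allowed to adhere. They were given peptide (2.5, 5, 10, 20 µg/mL) with or without LPS (E. coli 055:B5, 20 ng/mL) for 24 h. Supernatant TNF-α, IL-6 and MCP-1 were measured by ELISA at A450. Controls were LPS alone and untreated cells. Mean ± SEM of three separate experiments.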

Escherichia coli [7] = assay: Bactericidal activity against Escherichia coli ATCC 25922 at MIC after 20 mins by colony counting assay (reference value: 79.3 CFU); format: functional
Escherichia coli [8] = assay: Bactericidal activity against Escherichia coli ATCC 25922 at 5 times MIC after 10 mins by colony counting assay (reference value: 58.3 CFU); format: functional
Escherichia coli [9] = assay: Bactericidal activity against Escherichia coli ATCC 25922 at 10 times MIC after 40 mins by colony counting assay (reference value: 131.7 CFU); format: functional
RAW264.7 [10] = assay: Antiinflammatory activity in mouse RAW264.7 cells assessed as inhibition of LPS-induced NO production at 10 ug/mL after 24 hrs by spectrophotometric analysis relative to control; format: functional; conditions: RAW264.7, 24 h
Procedure, shortened: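 RAW 264.7 cells (1 × 10^7) in RPMI-1640 with 10% FBS and penicillin/streptomycin were treated with peptide (2.5, 5, 10, 20 µg/mL) with or without LPS (E. coli 055:B5, 100 ng/mL) for 24 h. Medium nitrite was measured with Griess reagent at A540 against a NaNO2 standard curve. Control was LPS alone. Mean ± SEM of three separate experiments.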

Escherichia coli [11] = assay: Bactericidal activity against Escherichia coli ATCC 25922 at 5 times MIC after 5 mins by colony counting assay (reference value: 47.7 CFU); format: functional
Candida albicans [12] = assay: Antifungal activity against Candida albicans ATCC 2002 treated with water after 16 hrs by broth dilution method; format: functional; conditions: ATCC 2002, 16 h; procedure, shortened: as §2
Pseudomonas aeruginosa [13] = assay: Antibacterial activity against ampicillin, benzylpencillin-resistant Pseudomonas aeruginosa 08031205 after 16 hrs by broth dilution method; format: functional; conditions: Pseudomonas aeruginosa, 08031205, 16 h; procedure, shortened: as §1
RAW264.7 [14] = assay: Cytotoxicity against mouse RAW264.7 cells at >25 ug/mL after 24 hrs by MTT assay; format: cell-based; conditions: raw264.7, 24 h
Candida albicans [15] = assay: Antifungal activity against Candida albicans ATCC 2002 treated with MgCl2 after 16 hrs by broth dilution method; format: functional; conditions: ATCC 2002, 16 h; procedure, shortened: as §2
Escherichia coli [16] = assay: Bactericidal activity against Escherichia coli ATCC 25922 at 10 times MIC after 10 mins by colony counting assay (reference value: 58.3 CFU); format: functional
Bacillus subtilis [17] = assay: Antibacterial activity against Bacillus subtilis 6633 after 16 hrs by broth dilution method; format: functional; conditions: Bacillus subtilis, 6633, 16 h
Procedure, shortened: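 MIC determined by an earlier in-house method. Values are means of three independent experiments, each run in duplicate.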

Escherichia coli [18] = assay: Bactericidal activity against Escherichia coli ATCC 25922 at MIC after 60 mins by colony counting assay (reference value: 296 CFU); format: functional
Bacillus subtilis [19] = assay: Antibacterial activity against Bacillus subtilis 6633 treated with PBS after 16 hrs by broth dilution method; format: functional; conditions: Bacillus subtilis, 6633, 16 h; procedure, shortened: as §2
Escherichia coli [20] = assay: Bactericidal activity against Escherichia coli ATCC 25922 at 5 times MIC after 20 mins by colony counting assay (reference value: 79.3 CFU); format: functional
Pseudomonas aeruginosa [21] = assay: Antibacterial activity against ampicillin, benzylpencillin-resistant Pseudomonas aeruginosa 08031014 after 16 hrs by broth dilution method; format: functional; conditions: Pseudomonas aeruginosa, 08031014, 16 h; procedure, shortened: as §1
RAW264.7 [22] = assay: Cytotoxicity against mouse RAW264.7 cells at 200 ug/mL after 24 hrs by MTT assay relative to control; format: cell-based; conditions: raw264.7, 24 h
RAW264.7 [23] = assay: Antiinflammatory activity in mouse RAW264.7 cells assessed as inhibition of LPS-induced JNK2 expression at 10 to 20 ug/mL preincubated for 1 hr prior to LPS-challenge measured after 3 hrs by Western blotting analysis; format: functional, cell-based; procedure, shortened: as §3
Pseudomonas aeruginosa [24] = assay: Antibacterial activity against Pseudomonas aeruginosa ATCC 27853 treated with water after 16 hrs by broth dilution method; format: functional; conditions: ATCC 27853, 16 h; procedure, shortened: as §2
RAW264.7 [25] = assay: Antiinflammatory activity in mouse RAW264.7 cells assessed as inhibition of LPS-induced JNK2 expression preincubated for 1 hr prior to LPS-challenge measured after 3 hrs by Western blotting analysis; format: functional, cell-based; procedure, shortened: as §3
RAW264.7 [26] = assay: Antiinflammatory activity in mouse RAW264.7 cells assessed as inhibition of LPS-induced TNF alpha production after 24 hrs by ELISA; format: functional, cell-based; procedure, shortened: as §4
RAW264.7 [27] = assay: Antiinflammatory activity in mouse RAW264.7 cells assessed as inhibition of LPS-induced NFkappaB translocation from cytoplasm to nucleus at 20 ug/mL preincubated for 1 hr prior to LPS-challenge measured after 3 hrs by Western blotting analysis relative to LPS-treated control; format: functional; procedure, shortened: as §3
Escherichia coli [28] = assay: Bactericidal activity against Escherichia coli ATCC 25922 at 5 times MIC after 40 mins by colony counting assay (reference value: 131.7 CFU); format: functional
Escherichia coli [29] = assay: Bactericidal activity against Escherichia coli ATCC 25922 at MIC after 10 mins by colony counting assay (reference value: 58.3 CFU); format: functional
Escherichia coli [30] = assay: Antibacterial activity against Escherichia coli ATCC 25922 treated with MgCl2 after 16 hrs by broth dilution method; format: functional; conditions: ATCC 25922, 16 h; procedure, shortened: as §2
Pseudomonas aeruginosa [31] = assay: Antibacterial activity against Pseudomonas aeruginosa ATCC 27853 treated with NaCl after 16 hrs by broth dilution method; format: functional; conditions: ATCC 27853, 16 h; procedure, shortened: as §2

## CC[C@H](C)[C@H](NC(=O)[C@H](Cc1cnc[nH]1)NC(=O)[C@H](CO)NC(=O)[C@@H](NC(=O)[C@@H](NC(=O)[C@@H](NC(=O)[C@@H](NC(=O)[C@H](CCCNC(=N)N)NC(=O)[C@H](CC(C)C)NC(=O)[C@H](CCCCN)NC(=O)[C@H](CCC(=O)O)NC(=O)[C@H](CCCCN)NC(=O)[C@H](CC(C)C)NC(=O)[C@H](CCCCN)NC(=O)[C@@H]1CSSC[C@H](NC(=O)[C@H](CCCCN)NC(=O)[C@@H](N)CCCNC(=N)N)C(=O)N[C@@H](CC(N)=O)C(=O)N[C@@H](Cc2ccccc2)C(=O)N[C@@H](CC(C)C)C(=O)N1)[C@@H](C)O)C(C)C)[C@@H](C)CC)[C@@H](C)O)C(=O)N[C@@H](CC(=O)O)C(=O)N[C@@H](CCCCN)C(=O)N[C@H](C(=O)N[C@@H](CC(C)C)C(=O)N[C@@H](CCCNC(=N)N)C(=O)N1CCC[C@H]1C(=O)N[C@@H](CCC(N)=O)C(=O)NCC(=O)O)C(C)C (H-RKCNFLCKLKEKLRTVITSHIDKVLRPQG-OH; disulfide 3-7)
Staphylococcus aureus [1]
  MIC: 2.74 µM (≈ 9.38 µg/mL)
Staphylococcus aureus [2]
  MIC: 9.38 µg/mL (≈ 2.74 µM)
Candida albicans [3]
  MIC: 2.35 µg/mL (≈ 0.686 µM)
Staphylococcus aureus [4]
  MIC: 5.48 µM (≈ 18.8 µg/mL)
RAW264.7 [5]
  inhibition: Dose-dependent effect
RAW264.7 [6]
  inhibition: Dose-dependent effect
Escherichia coli [7]
  CFU: 11.3
Escherichia coli [8]
  CFU: 10
Escherichia coli [9]
  CFU: 0
RAW264.7 [10]
  inhibition at 10 µg/mL: 50%
Escherichia coli [11]
  CFU: 29.7
Candida albicans [12]
  MIC: 4.69 µg/mL (≈ 1.37 µM)
Pseudomonas aeruginosa [13]
  MIC: 2.74 µM (≈ 9.38 µg/mL)
RAW264.7 [14]
  Activity: Toxic
Candida albicans [15]
  MIC: 2.35 µg/mL (≈ 0.686 µM)
Escherichia coli [16]
  CFU: 0
Bacillus subtilis [17]
  MIC: > 100 µg/mL
Escherichia coli [18]
  CFU: 0
Bacillus subtilis [19]
  MIC: > 100 µg/mL
Escherichia coli [20]
  CFU: 0
Pseudomonas aeruginosa [21]
  MIC: 10.9 µM (≈ 37.5 µg/mL)
RAW264.7 [22]
  Activity: 5.1%
RAW264.7 [23]
  inhibition: Active
Pseudomonas aeruginosa [24]
  MIC: 18.8 µg/mL (≈ 5.48 µM)
RAW264.7 [25]
  inhibition: Dose-dependent effect
RAW264.7 [26]
  inhibition: Dose-dependent effect
RAW264.7 [27]
  inhibition at 20 µg/mL: 74%
Escherichia coli [28]
  CFU: 0
Escherichia coli [29]
  CFU: 23.7
Escherichia coli [30]
  MIC: 2.35 µg/mL (≈ 0.686 µM)
Pseudomonas aeruginosa [31]
  MIC: 9.38 µg/mL (≈ 2.74 µM)
